Laboratory results published in ChEMBL document CHEMBL2413015, “Synthesis, evaluation and molecular dynamics study of some new 4-aminopyridine semicarbazones as an antiamnesic and cognition enhancing agents” (Bioorg Med Chem, 2013).
pIC50, pKi: −log10 of the molar value.

Key:
Rattus norvegicus [1] = experiment: Activity at AChE in Charles Foster rat hippocampus assessed as substrate hydrolyzed per mg of protein at 10 mg/kg, po for 8 days by Ellman's method (reference value: 47.50 +/- 0.84 mol/min); assay type: functional
Rattus norvegicus [2] = experiment: Toxicity in albino rat assessed as change in normal behavioral response upto 100 mg/kg after 30 mins to 48 hrs; assay type: organism-based; parameters: dose 100 mg/kg; details: in vivo
In short: (§1)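 Acute toxicity followed OECD guidelines. Nulliparous, non-pregnant female albino rats (120–150 g) were fasted overnight with water ad libitum. Graded oral doses up to 100 mg/kg were given in 0.3% carboxymethyl cellulose. Rats were observed continuously for 30 min, at 2 h and up to 48 h for behavioural or autonomic changes, tremors, convulsions, salivation, diarrhoea, sleep, lacrimation, cardiovascular signs, feeding and mortality.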

Cholinesterase [3] = target: T1, Cholinesterase (Homo sapiens, UniProt P06276); experiment: Inhibition of human serum BChE using butyrylthiocholine iodide as substrate preincubated for 20 mins prior to substrate addition by Ellman's method
In short: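 Human serum BChE was dissolved in 0.1% gelatine. The final mix held 0.1 M phosphate pH 8.0, DTNB, 0.02 unit/mL enzyme and butyrylthiocholine iodide. Five inhibitor concentrations spanning 20–80% inhibition were preincubated with enzyme for 20 min at 37 °C, then substrate was added. Rate was read at 412 nm over 5 min against an enzyme-free blank. Each point was run in triplicate, and IC50 was read graphically from log concentration–% inhibition curves.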

Rattus norvegicus [4] = experiment: Toxicity in albino rat assessed as mortality upto 100 mg/kg after 30 mins to 48 hrs; assay type: organism-based; parameters: dose 100 mg/kg; details: in vivo; in short: as §1
Rattus norvegicus [5] = experiment: Activity at AChE in Charles Foster rat prefrontal cortex assessed as substrate hydrolyzed per mg of protein at 10 mg/kg, po for 8 days by Ellman's method (reference value: 45.83 +/- 0.94 mol/min); assay type: functional
Rattus norvegicus [6] = experiment: Cognitive enhancing effect in Wistar rat assessed as reversal of learning impairment measured as transfer latency at 5 mg/kg, po for 8 days measured on second day of test by elevated plus maze test (reference value: 66.824 +/- 0.47 seconds); assay type: functional
In short: (§2)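 Oral dosing at 5 or 10 mg/kg for 8 days, suspended in 0.3% carboxymethyl cellulose; vehicle-treated controls. Transfer latency on elevated plus maze measured on first and second days of exposure (treatment days 7 and 8). Mean ± SEM, n = 6, one-way ANOVA versus vehicle control.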

Rattus norvegicus [7] = experiment: Cognitive enhancing effect in Wistar rat assessed as reversal of learning impairment measured as transfer latency at 5 mg/kg, po for 8 days measured on first day of test by elevated plus maze test (reference value: 70.846 +/- 0.76 seconds); assay type: functional; in short: as §2
Acetylcholinesterase [8] = target: T2, Acetylcholinesterase (Electrophorus electricus, UniProt O42275); experiment: Inhibition of electric eel AChE using acetylthiocholine iodide as substrate preincubated for 20 mins prior to substrate addition by Ellman's method; details: read-out: IC50
Rattus norvegicus [9] = experiment: Activity at AChE in Charles Foster rat hypothalamus assessed as substrate hydrolyzed per mg of protein at 5 mg/kg, po for 8 days by Ellman's method (reference value: 40.50 +/- 0.76 mol/min); assay type: functional
Rattus norvegicus [10] = experiment: Cognitive enhancing effect in Wistar rat assessed as reversal of learning impairment measured as transfer latency at 10 mg/kg, po for 8 days measured on second day of test by elevated plus maze test (reference value: 66.824 +/- 0.47 seconds); assay type: functional; in short: as §2
[11] = Selectivity ratio of IC50 for human serum BChE to IC50 for electric eel AChE
In short: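 Ratio of IC50 (BChE) to IC50 (AChE). Both came from Ellman assays at 0.1 M phosphate pH 8.0 and 0.02 unit/mL enzyme: AChE (stock in phosphate buffer) with acetylthiocholine, human serum BChE (stock in 0.1% gelatine) with butyrylthiocholine.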

Rattus norvegicus [12] = experiment: (§3) Cognitive enhancing effect in Charles Foster rat assessed as reversal of scopolamine-induced amnesia measured as transfer latency at 5 mg/kg, po for 8 days administered 1 hr prior to scopolamine-challenge on day 7 measured on same day by elevated plus maze test (reference value: 67.83 +/- 0.94 seconds); assay type: functional
Rattus norvegicus [13] = experiment: Cognitive enhancing effect in po dosed Wistar rat assessed as reversal of learning impairment measured as transfer latency administered for 8 days by elevated plus maze test; assay type: functional, organism-based; in short: as §2
Rattus norvegicus [14] = experiment: Activity at AChE in Charles Foster rat hippocampus assessed as substrate hydrolyzed per mg of protein at 5 mg/kg, po for 8 days by Ellman's method (reference value: 47.50 +/- 0.84 mol/min); assay type: functional
Rattus norvegicus [15] = experiment: Cognitive enhancing effect in Wistar rat assessed as reversal of learning impairment measured as transfer latency at 10 mg/kg, po for 8 days measured on first day of test by elevated plus maze test (reference value: 70.846 +/- 0.76 seconds); assay type: functional; in short: as §2
Rattus norvegicus [16] = experiment: (§4) Cognitive enhancing effect in Charles Foster rat assessed as reversal of scopolamine-induced amnesia measured as transfer latency at 5 mg/kg, po for 8 days administered 1 hr prior to scopolamine-challenge on day 7 measured on day 8 by elevated plus maze test (reference value: 62.17 +/- 0.47 seconds); assay type: functional
Rattus norvegicus [17] = experiment: as §4, with “10” for “5”; assay type: functional
Acetylcholinesterase [18] = target: T2, Acetylcholinesterase; experiment: Competitive inhibition of electric eel AChE using acetylthiocholine iodide as substrate by Lineweaver-Burk plot analysis
In short: (§5)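 Ellman assay in phosphate buffer pH 8 with a fixed amount of cholinesterase. Thiocholine substrate was varied from below to above, but near, Km, with or without inhibitor. Inhibition type was assigned from Lineweaver–Burk plots.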

Rattus norvegicus [19] = experiment: Activity at AChE in Charles Foster rat hypothalamus assessed as substrate hydrolyzed per mg of protein at 10 mg/kg, po for 8 days by Ellman's method (reference value: 40.50 +/- 0.76 mol/min); assay type: functional
Cholinesterase [20] = target: T1, Cholinesterase; experiment: Competitive inhibition of human serum BChE using butyrylthiocholine iodide as substrate by Lineweaver-Burk plot analysis; in short: as §5
Rattus norvegicus [21] = experiment: Activity at AChE in Charles Foster rat prefrontal cortex assessed as substrate hydrolyzed per mg of protein at 5 mg/kg, po for 8 days by Ellman's method (reference value: 45.83 +/- 0.94 mol/min); assay type: functional
Rattus norvegicus [22] = experiment: as §3, with “10” for “5”; assay type: functional

T1 sequence (P06276 whole entry): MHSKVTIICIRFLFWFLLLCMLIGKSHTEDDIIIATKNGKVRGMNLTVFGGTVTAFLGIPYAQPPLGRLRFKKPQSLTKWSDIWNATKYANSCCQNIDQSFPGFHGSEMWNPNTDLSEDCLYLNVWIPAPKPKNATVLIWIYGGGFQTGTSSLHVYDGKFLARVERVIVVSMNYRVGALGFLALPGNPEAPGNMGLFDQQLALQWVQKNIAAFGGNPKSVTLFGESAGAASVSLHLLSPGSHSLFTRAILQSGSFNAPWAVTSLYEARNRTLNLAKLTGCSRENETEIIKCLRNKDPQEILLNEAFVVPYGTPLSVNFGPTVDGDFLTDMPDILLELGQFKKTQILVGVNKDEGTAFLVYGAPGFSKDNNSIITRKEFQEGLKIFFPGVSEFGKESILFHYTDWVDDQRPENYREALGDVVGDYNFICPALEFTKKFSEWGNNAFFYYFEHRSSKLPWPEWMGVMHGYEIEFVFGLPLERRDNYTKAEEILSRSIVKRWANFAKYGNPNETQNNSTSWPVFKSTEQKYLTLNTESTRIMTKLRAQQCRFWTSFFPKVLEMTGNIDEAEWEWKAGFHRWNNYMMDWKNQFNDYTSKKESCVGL
T2 sequence (O42275 whole entry): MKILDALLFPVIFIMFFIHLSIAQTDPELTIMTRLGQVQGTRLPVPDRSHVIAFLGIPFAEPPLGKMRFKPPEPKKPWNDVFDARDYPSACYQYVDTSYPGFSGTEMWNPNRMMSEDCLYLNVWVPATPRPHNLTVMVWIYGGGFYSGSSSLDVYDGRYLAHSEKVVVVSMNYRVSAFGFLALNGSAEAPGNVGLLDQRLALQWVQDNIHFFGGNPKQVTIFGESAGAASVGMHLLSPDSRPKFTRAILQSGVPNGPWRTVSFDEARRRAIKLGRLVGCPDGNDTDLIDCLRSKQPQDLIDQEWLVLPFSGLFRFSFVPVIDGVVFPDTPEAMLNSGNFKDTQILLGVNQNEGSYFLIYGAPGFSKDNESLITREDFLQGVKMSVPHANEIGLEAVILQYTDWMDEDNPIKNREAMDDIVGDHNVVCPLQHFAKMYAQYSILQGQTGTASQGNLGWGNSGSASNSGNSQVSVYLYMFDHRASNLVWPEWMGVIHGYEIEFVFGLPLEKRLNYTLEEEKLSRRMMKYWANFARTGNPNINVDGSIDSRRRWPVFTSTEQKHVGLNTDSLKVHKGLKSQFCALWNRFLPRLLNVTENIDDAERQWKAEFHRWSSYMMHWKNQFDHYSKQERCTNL

| Structure (SMILES) | Activity (Rattus norvegicus [1]) | Activity (Rattus norvegicus [2]) | pIC50 (Cholinesterase [3]) | Activity (Rattus norvegicus [4]) | Activity (Rattus norvegicus [5]) | Time (Rattus norvegicus [6]) | Time (Rattus norvegicus [7]) | pIC50 (Acetylcholinesterase [8]) | Activity (Rattus norvegicus [9]) | Time (Rattus norvegicus [10]) | Ratio IC50 [11] | Time (Rattus norvegicus [12]) | Activity (Rattus norvegicus [13]) | Activity (Rattus norvegicus [14]) | Time (Rattus norvegicus [15]) | Time (Rattus norvegicus [16]) | Time (Rattus norvegicus [17]) | Activity (Rattus norvegicus [19]) | Activity (Rattus norvegicus [21]) | Time (Rattus norvegicus [22]) | further results |
| --- | --- | --- | --- | --- | --- | --- | --- | --- | --- | --- | --- | --- | --- | --- | --- | --- | --- | --- | --- | --- | --- |
| COc1ccc(/C=N/NC(=O)Nc2ccncc2)cc1OC | 35.83 mol/min | Non-toxic | 3.37 | Non-toxic | 35.17 mol/min | 44.5 s | 52.17 s | 4.90 | 35.33 mol/min | 40.5 s | 33.6 | 67.17 s | Dose-dependent effect | 38.17 mol/min | 49.33 s | 62.17 s | 57.17 s | 33.17 mol/min | 36.87 mol/min | 64.83 s | pKi (Acetylcholinesterase [18]): 4.99; pKi (Cholinesterase [20]): 3.55 |
| NC(=O)Nc1ccncc1 | 44.17 mol/min | Non-toxic | < 3.00 | Non-toxic | 42.5 mol/min | 61.25 s | 66.2 s | 3.56 | 37.5 mol/min | 60.17 s |  | 80.83 s | Dose-dependent effect | 44.5 mol/min | 65.12 s | 75 s | 73 s | 37.33 mol/min | 43 mol/min | 77.83 s |  |
| O=C(N/N=C/c1ccccc1)Nc1ccncc1 | 41 mol/min | Non-toxic | 3.07 | Non-toxic | 40.5 mol/min | 53.33 s | 59.17 s | 4.08 | 36.5 mol/min | 51 s | 10.3 | 74.17 s | Dose-dependent effect | 42.33 mol/min | 58.33 s | 69.33 s | 66.17 s | 35.83 mol/min | 42.03 mol/min | 70.33 s | pKi (Acetylcholinesterase [18]): 4.05; pKi (Cholinesterase [20]): 3.16 |
| COc1cc2c(cc1OC)C(=O)C(CC1CCN(Cc3ccccc3)CC1)C2 (configuration not stated) [DONEPEZIL] | 30.86 mol/min |  |  |  | 28.24 mol/min | 39.1 s | 45.14 s |  | 28.54 mol/min | 37.67 s |  | 64.2 s | Dose-dependent effect | 32.38 mol/min | 43.17 s | 55.42 s | 53.86 s | 26.82 mol/min | 31.25 mol/min | 61.25 s |  |
| NNC(=O)Nc1ccncc1 | 43.67 mol/min | Non-toxic | < 3.00 | Non-toxic | 42.17 mol/min | 60.5 s | 65 s | 3.68 | 37.47 mol/min | 59.33 s |  | 78 s | Dose-dependent effect | 44.5 mol/min | 64 s | 71.83 s | 69.83 s | 37.17 mol/min | 42.33 mol/min | 75.5 s |  |
